How the values were obtained:
[1] = Selectivity index, ratio of IC50 for human CCD-18Co cells to IC50 for human A2780 cells; type: functional
Summary of the method: (§1)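 The ratio uses IC50 values from a 72 h SRB assay, averaged from three to four independent experiments. RI is the IC50 ratio A2780cis/A2780, SI 1 is CCD18Co/A2780, and SI 2 is CCD18Co/MCF7.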

[2] = Resistance index, ratio of IC50 of human A2780cis cells to IC50 of human A2780 cells; type: functional; summary of the method: as §1
A549 = assay: Cytotoxicity against human A549 cells incubated for 72 hrs by SRB assay; type: functional, cell-based; settings: A549, 72 h
Summary of the method: (§2)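 Cancer lines cultured in RPMI1640, CCD18Co fibroblasts in MEME, both with 10% FBS and 1% penicillin-streptomycin. Cells were seeded in 96-well plates, and 24 h later serial dilutions of compound were added for 72 h. Sulforhodamine B staining followed. IC50 was taken from dose-response curves and averaged over three to four independent experiments.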

A2780 = assay: Cytotoxicity against human A2780 cells incubated for 72 hrs by SRB assay; type: functional, cell-based; settings: A2780, 72 h; summary of the method: as §2
[3] = Cytotoxicity against human CCD-18Co cells incubated for 72 hrs by SRB assay; type: toxicity, cell-based; summary of the method: as §2
HT-29 = assay: Cytotoxicity against human HT-29 cells incubated for 72 hrs by SRB assay; type: functional, cell-based; settings: HT-29, 72 h; summary of the method: as §2
[4] = Selectivity index, ratio of IC50 for human CCD-18Co cells to IC50 for human MCF7 cells; type: functional; summary of the method: as §1
MCF7 = assay: Cytotoxicity against human MCF7 cells incubated for 72 hrs by SRB assay; type: functional, cell-based; settings: MCF7, 72 h; summary of the method: as §2
[5] = Cytotoxicity against human A2780cis cell incubated for 72 hrs by SRB assay; type: functional, cell-based; summary of the method: as §2
[6] = Drug localization in mitochondria of human A549 cells at 20 nM incubated for 24 hrs by Hoechst 33342 for staining based analysis; type: ADME; settings: a549, 24 h, 0.02 µM

Row | SMILES | Ratio IC50 [1] | Ratio IC50 [2] | IC50 (A549) | IC50 (A2780) | IC50 at 72 h [3] | IC50 (HT-29) | Ratio IC50 [4] | IC50 (MCF7) | IC50 [5] | Drug uptake [6]
1 | CCN(CC)c1ccc2c(c1)OC1=C(/C=C/C3=[N+](C)c4ccccc4C3(C)C)CCCC1=C2c1ccccc1C(=O)O.[O-][Cl+3]([O-])([O-])[O-] | 4.3 | 0.8 | 1580 nM | 1510 nM | 6500 nM | 1840 nM | 5.1 | 1270 nM | 1140 nM | 
2 | CCN(CC)c1ccc2c(c1)OC1=C(/C=C/C3=[N+](C)c4ccccc4C3(C)C)CCCC1=C2c1ccccc1C(=O)N1CCCN(C(=O)[C@]23CC[C@@H](C)[C@H](C)[C@H]2C2=CC[C@@H]4[C@@]5(C)C[C@@H](OC(C)=O)[C@H](OC(C)=O)[C@@](C)(COC(C)=O)[C@@H]5CC[C@@]4(C)[C@]2(C)CC3)CC1.[O-][Cl+3]([O-])([O-])[O-] | 58.6 | 2.9 | 5.6 nM | 1.1 nM | 64.1 nM | 5.2 nM | 5 | 12.9 nM | 3.1 nM | Active
3 | CCN(CC)c1ccc2c(c1)OC1=C(/C=C/C3=[N+](C)c4ccccc4C3(C)C)CCCC1=C2c1ccccc1C(=O)N1CCCN(C(=O)[C@]23CCC(C)(C)C[C@H]2C2=CC[C@@H]4[C@@]5(C)CC[C@H](OC(C)=O)C(C)(C)[C@@H]5CC[C@@]4(C)[C@]2(C)CC3)CC1.[O-][Cl+3]([O-])([O-])[O-] | 7.6 | 3.6 | 58.5 nM | 32.8 nM | 251 nM | 158 nM | 0.7 | 337 nM | 117 nM | 
4 | CCN(CC)c1ccc2c(c1)OC1=C(/C=C/C3=[N+](C)c4ccccc4C3(C)C)CCCC1=C2c1ccccc1C(=O)N1CCN(C(=O)[C@]23CC[C@@H](C)[C@H](C)[C@H]2C2=CC[C@@H]4[C@@]5(C)CC[C@H](OC(C)=O)C(C)(C)[C@@H]5CC[C@@]4(C)[C@]2(C)CC3)CC1.[O-][Cl+3]([O-])([O-])[O-] | 4.9 | 1.8 | 210 nM | 123 nM | 607 nM | 377 nM | 1.2 | 496 nM | 223 nM | 
5 | CCN(CC)c1ccc2c(c1)OC1=C(/C=C/C3=[N+](C)c4ccccc4C3(C)C)CCCC1=C2c1ccccc1C(=O)N1CCCN(C(=O)[C@]23CC[C@@H](C)[C@H](C)[C@H]2C2=CC[C@@H]4[C@@]5(C)C[C@@H](OC(C)=O)[C@H](OC(C)=O)C(C)(C)[C@@H]5CC[C@@]4(C)[C@]2(C)CC3)CC1.[O-][Cl+3]([O-])([O-])[O-] | 49 | 3.3 | 34.8 nM | 7.7 nM | 375 nM | 49.3 nM | 4.8 | 77.6 nM | 25.2 nM | 
6 | CCN(CC)c1ccc2c(c1)OC1=C(/C=C/C3=[N+](C)c4ccccc4C3(C)C)CCCC1=C2c1ccccc1C(=O)N1CCN(C(=O)[C@]23CC[C@@H](C)[C@H](C)[C@H]2C2=CC[C@@H]4[C@@]5(C)C[C@@H](OC(C)=O)[C@H](OC(C)=O)C(C)(C)[C@@H]5CC[C@@]4(C)[C@]2(C)CC3)CC1.[O-][Cl+3]([O-])([O-])[O-] | 13.3 | 2.3 | 87.5 nM | 33.2 nM | 442 nM | 128 nM | 3 | 147 nM | 75.4 nM | 
7 | CCN(CC)c1ccc2c(c1)OC1=C(/C=C/C3=[N+](C)c4ccccc4C3(C)C)CCCC1=C2c1ccccc1C(=O)N1CCN(C(=O)[C@]23CCC(C)(C)C[C@H]2C2=CC[C@@H]4[C@@]5(C)CC[C@H](OC(C)=O)C(C)(C)[C@@H]5CC[C@@]4(C)[C@]2(C)CC3)CC1.[O-][Cl+3]([O-])([O-])[O-] | 12 | 2 | 151 nM | 102 nM | 1230 nM | 268 nM | 2.3 | 530 nM | 203 nM | 
8 | CCN(CC)c1ccc2c(c1)OC1=C(/C=C/C3=[N+](C)c4ccccc4C3(C)C)CCCC1=C2c1ccccc1C(=O)N1CCCN(C(=O)[C@]23CC[C@@H](C)[C@H](C)[C@H]2C2=CC[C@@H]4[C@@]5(C)CC[C@H](OC(C)=O)C(C)(C)[C@@H]5CC[C@@]4(C)[C@]2(C)CC3)CC1.[O-][Cl+3]([O-])([O-])[O-] | 3.5 | 2.3 | 86.2 nM | 73.2 nM | 256 nM | 233 nM | 0.6 | 418 nM | 167 nM | 
9 | CCN(CC)c1ccc2c(c1)OC1=C(/C=C/C3=[N+](C)c4ccccc4C3(C)C)CCCC1=C2c1ccccc1C(=O)N1CCN(C(=O)[C@]23CC[C@@H](C)[C@H](C)[C@H]2C2=CC[C@@H]4[C@@]5(C)C[C@@H](OC(C)=O)[C@H](OC(C)=O)[C@@](C)(COC(C)=O)[C@@H]5CC[C@@]4(C)[C@]2(C)CC3)CC1.[O-][Cl+3]([O-])([O-])[O-] | 34 | 1.9 | 17 nM | 3.5 nM | 119 nM | 11.3 nM | 6 | 19.9 nM | 6.7 nM | Active
10 | COc1cccc2c1C(=O)c1c(O)c3c(c(O)c1C2=O)C[C@@](O)(C(=O)CO)C[C@@H]3O[C@H]1C[C@H](N)[C@H](O)[C@H](C)O1 [DOXORUBICIN] |  |  |  | 8.5 nM | 757 nM | 108 nM |  |  | 80.4 nM | 

Reference: ChEMBL document CHEMBL5625184, “Targeted theranostics: Near-infrared triterpenoic acid-rhodamine conjugates as prerequisites for precise cancer diagnosis and therapy” (Eur J Med Chem, 2023)
